The values below come from ChEMBL document CHEMBL4321800, “Synthesis, Identification, and Structure-Activity Relationship Analysis of GATA4 and NKX2-5 Protein-Protein Interaction Modulators” (J Med Chem, 2019).

One data set concerns COS-1. As to the kind of experiment: Induction of necrosis in Chlorocebus aethiops COS1 cells assessed as LDH release at 1 to 30 uM after 24 hrs by LDH assay relative to control. The format is cell-based. To be noted: cos-1, 24 h. In short, it runs like this:
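COS-1 cells in DMEM with 10% FBS at 37 °C, 5% CO₂, plated 10 000/well and exposed next day to 1–30 μM for 24 h. Medium samples mixed with NAD, iodonitrotetrazolium, lactate and phenazine methosulfate in 0.2 M Tris-HCl pH 8.2, 30 min at room temperature. Stopped with acetic acid, A490 read and normalized to maximal and spontaneous release.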
As to `CCN(CC)c1ccc(NC(=O)c2c[nH]nc2-c2ccccc2)cc1`, the Activity was less than 8%.

For `CN(C)c1ccc(NCc2c[nH]nc2-c2ccc(F)cc2)cc1`, the Activity was less than 8%.

Regarding `Cc1onc(-c2ccccc2)c1C(=O)Nc1ccc(OCc2ccccc2)cc1`, the Activity is less than 8%.

For `CCN(CC)c1ccc(NCc2c[nH]nc2-c2cc(F)cc(F)c2)cc1`, the Activity was less than 8%.

`COc1ccc(-c2cc(N)nn2C(=O)c2c(-c3ccccc3)noc2C)cc1`: the Activity is less than 8%.

Consider `CCN(CC)c1ccc(/C=N/c2c(-c3ccccc3)noc2C)c(O)c1`, for which the Activity is less than 8%.

With `CC[N+](O)(CC)c1ccc(NC(=O)c2c(-c3ccccc3)noc2C)cc1.O=C([O-])c1cccc(Cl)c1`, the Activity is listed as less than 8%.

`CCN(CC)c1ccc(NC(=O)c2ccnn2-c2ccccc2)cc1`: the Activity is listed as less than 8%.

On to `CCCn1nnc(-c2ccccc2)c1C(=O)Nc1ccc(N(CC)CC)cc1`, for which the Activity is on record as less than 8%.

For the next data set, the target named is GATA4/NKX2-5 (Mus musculus) (UniProt Q08369+P42582). Nature of the data set: Modulation of mouse GATA4/mouse NKX2-5 protein-protein interaction expressed in Chlorocebus aethiops COS1 cells harboring 3xHA reporter gene assessed as transcriptional synergy at 10 uM after 24 hrs by luciferase reporter gene assay relative to control.
Settings: not given
It is filed as cell-based. The method in brief: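 COS-1 cells seeded 14 000/well, grown overnight, then transfected for 6 h in serum- and antibiotic-free medium with pGL3-3xHA reporter (three NKX2-5 sites, 100 ng/well) plus pMT2-GATA4 and pMT2-NKX2-5 (total 50 ng/well), Fugene 6 at 1:3 DNA/reagent. Compound or 0.1% DMSO vehicle for 24 h, then luminescence read. Triplicates, Grubbs outliers removed, expressed as % of control.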
With `CCN(c1ccc(NC(=O)c2c(-c3ccccc3)noc2C)cc1[N+](=O)[O-])C(C)C`, the Activity was determined as 75%.

Turning to `CCN(CC)c1ccc(NC(=O)c2c(C(F)(F)F)nn(C)c2Oc2ccccc2)cc1`, the Activity stood at 68%.

As to `CCN(CC)c1ccc(NC(=O)c2c(-c3cc(Br)cs3)noc2C)cc1`, the Activity was 89%.

On to `CCN(CC)c1ccc(NC(=O)c2c(-c3ccccc3)nnn2CCOC)cc1`, for which the Activity was determined as 91%.

As to `Cc1onc(-c2ccccc2)c1COc1ccc(C(=O)OCc2ccoc2)cc1`, the Activity came to 100%.

With `CCN(CC)c1ccc(NC(=O)c2c[nH]nc2-n2cnnn2)cc1`, the Activity amounted to 110%.

As for `CCN(CC)c1ccc(NC(=O)c2c(-c3ccc(C)s3)noc2C)cc1`, the Activity amounted to 100%.

Take `C#Cc1ccc(NC(=O)c2c(-c3ccccc3)noc2C)cc1`: the Activity is 84%.

Turning to `CCN(CC)c1ccc(NC(=O)c2c(-c3ccccc3[N+](=O)[O-])noc2C)cc1`, the Activity worked out at 84%.

Consider `CCN(CC)c1ccc(NC(=O)c2c(-c3ccc(-c4ccc(F)cc4)cc3)noc2C)cc1`, for which the Activity is 110%.

`CCN(CC)c1ccc(NC(=O)c2c(-c3cc(C)on3)noc2C)cc1`: the Activity amounted to 100%.

Regarding `Cc1onc(-c2cccc([N+](=O)[O-])c2)c1C(=O)Nc1ccc(N(C)C)cc1`, the Activity is 100%.

As for `CCN(CC)c1ccc(C(=O)Nc2c(-c3ccccc3)noc2C)cc1`, the Activity worked out at 94%.

As to `CCN(CC)c1ccc(NC(=O)c2c(-c3ccccc3Cl)noc2C)cc1`, the Activity turned out to be 88%.

Take `CCN(CC)c1ccc(NC(=O)c2ncoc2-c2ccco2)cc1`: the Activity worked out at 120%.

For `CCN(CC)c1ccc(NC(=O)c2c(C)nc3ccccn23)cc1`, the Activity came out at 78%.

As to `Cc1onc(-c2ccccc2)c1C(=O)Nc1ccc(OCCN2CCOCC2)cc1`, the Activity stood at 97%.

For `CCC(O)c1ccc(OCc2c(-c3ccccc3)noc2C)cc1` (racemic), the Activity is 87%.

Take `CCN(CC)c1ccc(/N=C(\SC)c2c(-c3ccccc3)noc2C)cc1`: the Activity amounted to 86%.

Take `CCN(c1ccc(NC(=O)c2c(-c3ccccc3)noc2C)cc1N)C(C)C`: the Activity turned out to be 76%.

With `CCN(CC)c1ccc(NC(=S)c2c(-c3ccccc3)noc2C)cc1`, the Activity turned out to be 99%.

In the case of `CCN(CC)c1ccc(NC(=O)c2c(-n3cccc3)sc(C)c2C)cc1`, the Activity worked out at 79%.

With `COC(=O)c1ccc(NC(=O)c2c(-c3ccccc3)noc2C)cc1`, the Activity stood at 92%.

For `CCN(CC)c1ccc(NS(=O)(=O)c2c(-c3ccccc3)noc2C)cc1`, the Activity is 98%.

Turning to `CCN(CC)C(=O)c1ccc(OCc2c(-c3ccccc3)noc2C)cc1`, the Activity was found to be 92%.

Regarding `CCN(CC)c1ccc(/N=C(\SCCF)c2c(-c3ccccc3)noc2C)cc1`, the Activity was 110%.

With `CCN(CC)c1ccc(NC(=O)c2nn(-c3ccccc3)nc2C)cc1`, the Activity came to 100%.

On to `CCN(CC)c1ccc(NC(=O)c2c(-c3ccc([N+](=O)[O-])cc3)noc2C)cc1`, for which the Activity was 100%.

On to `CC[N+](C)(c1ccc(NC(=O)c2c(-c3ccccc3)noc2C)cc1)C(C)C` (configuration not stated), for which the Activity was 83%.

Consider `CCN(CC)c1ccc(NC(=O)c2c(-c3ccccn3)noc2C)cc1`, for which the Activity worked out at 100%.

In the case of `Cc1onc(-c2ccccc2)c1COc1ccc([N+](=O)[O-])cc1`, the Activity is 85%.

Take `Cc1cc(NC(=O)c2c(-c3ccccc3)noc2C)ccc1C(C)C`: the Activity was 93%.

With `CCN(CC)c1ccc(NC(=O)c2c(-c3ccccc3)nnc3ccccc23)cc1`, the Activity amounted to 87%.

For `CCN(CC)c1ccc(N(CCF)C(=O)c2c(-c3ccccc3)noc2C)cc1`, the Activity worked out at 79%.

For the molecule `CCN(CC)c1ccc(NCc2c(-c3ccccc3)noc2C)cc1`, the Activity amounted to 100%.

As for `CCC(=O)c1ccc(OCc2c(-c3ccccc3)noc2C)cc1`, the Activity turned out to be 76%.

As for `CCCOC(=O)c1ccc(OCc2c(-c3ccccc3)noc2C)cc1`, the Activity was determined as 110%.

With `Cc1onc(-c2ccccc2)c1C(=O)Nc1ccc(C(=O)OCCN(C)C)cc1`, the Activity is 110%.

Take `CCN(CC)c1ccc(NC(=O)c2nnn(C)c2-c2ccccc2)cc1`: the Activity is 78%.

`CCN(CC)c1ccc(NC(=O)c2c(-c3ccc(Br)cc3)noc2C)cc1`: the Activity worked out at 70%.

As for `CCN(CC)c1ccc(NC(=O)c2ccsc2)cc1`, the Activity was 110%.

Regarding `CCN(CCO)c1ccc(NC(=O)c2c(-c3ccccc3)noc2C)cc1`, the Activity was 67%.

`CCN(CC)c1ccc(N(Cc2ccccc2)C(=O)c2c(-c3ccccc3)noc2C)cc1`: the Activity was determined as 66%.

`CCN(CC)c1ccc(NC(=O)c2ncoc2-c2ccccc2)cc1`: the Activity worked out at 110%.

As for `CCN(CC)c1ccc(/C=N/c2c(-c3ccccc3)noc2C)cc1`, the Activity was 96%.

On to `CCN(CC)c1ccc(/N=C/c2c(-c3ccccc3)noc2C)cc1`, for which the Activity was determined as 100%.

Take `CCN(CC)c1ccc(N(C)C(=S)c2c(-c3ccccc3)noc2C)cc1`: the Activity worked out at 91%.

As for `Cc1onc(-c2ccccc2)c1C(=O)Nc1ccc(C(=O)O)cc1`, the Activity worked out at 98%.

For the molecule `CCN(CC)c1ccc(NC(=O)c2cc(-c3ccc(Br)cc3)oc2C(F)(F)F)cc1`, the Activity was 85%.

For `Cc1onc(-c2ccccc2)c1C(=O)Nc1ccc2c(c1)C(=O)CC2`, the Activity is 79%.

Regarding `CCN(CC)c1ccc(NC(=O)c2c(-c3ccccc3)nnn2C)cc1`, the Activity stood at 84%.

Consider `Cc1onc(-c2ccccc2)c1COc1ccc(C(=O)OCC(C)C)cc1`, for which the Activity turned out to be 99%.

For the molecule `CCN(CC)c1ccc(CN(C(=O)Nc2ccc(C#N)cc2)c2c(-c3ccccc3)noc2C)cc1`, the Activity came out at 85%.

Regarding `CCN(CC)c1ccc(NC(=O)c2ccnc(C(F)(F)F)c2)cc1`, the Activity was found to be 84%.

Turning to `Cc1onc(-c2ccccc2)c1COc1ccc(C(=O)N(C)CCCO)cc1`, the Activity was 100%.

In the case of `CCN(CC)c1ccc(NC(=O)c2c(-c3c(Cl)cccc3Cl)noc2C)cc1`, the Activity is 110%.

`CCN(CC)c1ccc(NC(=O)c2ccoc2CCc2cccs2)cc1`: the Activity was 100%.

With `Cc1onc(-c2ccccc2)c1C(=O)Nc1ccc(N(C)C)cc1`, the Activity was determined as 99%.

In the case of `CCN(CC)c1ccc(CN(C)c2c(-c3ccccc3)noc2C)cc1`, the Activity worked out at 82%.

With `CCN(CC)c1ccc(N(Cc2c(-c3ccccc3)noc2C)C(C)=O)cc1`, the Activity turned out to be 80%.

Turning to `CCN(CC)c1ccc(NC(=O)c2c(SC)nsc2SC)cc1`, the Activity worked out at 110%.

For the molecule `CCN(CC)c1ccc(NC(=O)c2cnn(C)c2-c2ccccc2)cc1`, the Activity amounted to 62%.

For the molecule `CCN(CC)c1ccc(NC(=O)C2CCCC2)cc1`, the Activity was found to be 110%.

Turning to `Cc1onc(-c2ccccc2)c1C(=O)Nc1ccc(C(=O)OCC#N)cc1`, the Activity amounted to 90%.

Regarding `CCN(CC)c1ccc(NC(=O)c2c(-c3ccccc3)noc2C)cc1Cl`, the Activity is 69%.

As to `CCN(CC)c1ccc(NC(=O)c2c(-c3c(Cl)ccc([N+](=O)[O-])c3Cl)noc2C)cc1`, the Activity amounted to 66%.

A further data set deals with Homeobox protein Nkx-2.5 (Mus musculus) (UniProt P42582). Nature of the data set: Modulation of mouse NKX2-5 expressed in Chlorocebus aethiops COS1 cells harboring 3xHA reporter gene assessed as protein-induced transcriptional activity at 10 uM after 24 hrs by luciferase reporter gene assay relative to control. The format is cell-based.
Sequence of Homeobox protein Nkx-2.5 (Mus musculus) (P42582 whole entry): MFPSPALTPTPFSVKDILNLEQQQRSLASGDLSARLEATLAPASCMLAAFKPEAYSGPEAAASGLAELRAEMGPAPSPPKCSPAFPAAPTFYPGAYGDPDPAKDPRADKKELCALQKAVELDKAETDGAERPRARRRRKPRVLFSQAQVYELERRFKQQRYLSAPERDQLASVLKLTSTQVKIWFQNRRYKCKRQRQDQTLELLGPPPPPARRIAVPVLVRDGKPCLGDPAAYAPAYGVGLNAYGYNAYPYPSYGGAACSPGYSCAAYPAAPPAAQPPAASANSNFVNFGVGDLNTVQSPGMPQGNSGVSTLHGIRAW
Settings: not given
The method in brief: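 COS-1 cells seeded 14 000/well and grown overnight. Transfection for 6 h in serum- and antibiotic-free medium with pGL3-3xHA reporter (100 ng/well) and pMT2-NKX2-5 (25 ng/well), Fugene 6 1:3. Compound or 0.1% DMSO vehicle for 24 h, then luciferase luminescence. Triplicate wells with Grubbs outlier removal, % of control.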
(In general: Reporter assays use an easily measured gene product as a stand-in for the process of interest.)
Turning to `CCN(CC)c1ccc(NC(=O)c2c(-c3ccc(C)s3)noc2C)cc1`, the Activity is 88%.

Take `CCN(CC)c1ccc(NC(=O)c2c(-c3cc(C)on3)noc2C)cc1`: the Activity is 87%.

As to `CCN(CC)c1ccc(NC(=O)c2c(-c3ccccc3Cl)noc2C)cc1`, the Activity amounted to 97%.

On to `CCN(CC)c1ccc(NC(=O)c2c(C)nc3ccccn23)cc1`, for which the Activity was 86%.

In the case of `CCN(CC)c1ccc(NC(=O)c2c(-n3cccc3)sc(C)c2C)cc1`, the Activity came out at 90%.

`CCC(=O)c1ccc(OCc2c(-c3ccccc3)noc2C)cc1`: the Activity worked out at 80%.

The target of a further data set is Transcription factor GATA-4 (Mus musculus) (UniProt Q08369). Nature of the data set: Modulation of mouse GATA4 expressed in Chlorocebus aethiops COS1 cells harboring NP-112 reporter gene assessed as BNP promoter-driven transcriptional activity at 10 uM after 24 hrs by luciferase reporter gene assay relative to control. The format is cell-based.
Sequence of Transcription factor GATA-4 (Mus musculus) (Q08369 whole entry): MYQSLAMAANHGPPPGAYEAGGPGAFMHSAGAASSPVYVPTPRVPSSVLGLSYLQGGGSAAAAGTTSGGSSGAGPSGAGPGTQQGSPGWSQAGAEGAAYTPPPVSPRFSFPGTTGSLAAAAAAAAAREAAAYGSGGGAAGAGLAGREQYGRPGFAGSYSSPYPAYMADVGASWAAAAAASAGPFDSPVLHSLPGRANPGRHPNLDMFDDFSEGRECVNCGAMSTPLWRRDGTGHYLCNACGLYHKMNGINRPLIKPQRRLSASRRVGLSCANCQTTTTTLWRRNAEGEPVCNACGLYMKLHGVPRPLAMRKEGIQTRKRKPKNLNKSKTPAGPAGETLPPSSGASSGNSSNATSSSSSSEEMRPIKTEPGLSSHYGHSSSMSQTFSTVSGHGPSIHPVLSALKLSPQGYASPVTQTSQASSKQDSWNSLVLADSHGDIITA
Settings: not given
The method in brief:
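GATA reporter assay: COS-1 cells (14 000/well, overnight) transfected 6 h serum/antibiotic-free with NP-112 reporter (tandem GATA sites plus rat BNP minimal promoter, 100 ng/well) and pMT2-GATA4 (25 ng/well), Fugene 6 1:3. Treated 24 h with compound or 0.1% DMSO. Luminescence read; triplicates, Grubbs outliers removed, % of control.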
In the case of `CCN(CC)c1ccc(NC(=O)c2c(-c3ccc(C)s3)noc2C)cc1`, the Activity stood at 92%.

Take `CCN(CC)c1ccc(NC(=O)c2c(-c3cc(C)on3)noc2C)cc1`: the Activity was found to be 100%.

Consider `CCN(CC)c1ccc(NC(=O)c2c(-c3ccccc3Cl)noc2C)cc1`, for which the Activity was 110%.

With `CCN(CC)c1ccc(NC(=O)c2c(C)nc3ccccn23)cc1`, the Activity stood at 94%.

For the molecule `CCN(CC)c1ccc(NC(=O)c2c(-n3cccc3)sc(C)c2C)cc1`, the Activity stood at 66%.

On to `CCC(=O)c1ccc(OCc2c(-c3ccccc3)noc2C)cc1`, for which the Activity was determined as 78%.
